Data set [1] can be described thus: folding enthalpy; higher = less favourable; fluorescence melt of hairpins on a sequencing array, two-state fit. The conditions noted are these: sodium 0.088 M. The procedure, abridged: (§1)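 Melting temperature and folding enthalpy were derived from bootstrapped two-state fits. The fitted temperatures were raised by 9.35 °C to agree with UV melts, and four replicates were combined by inverse variance. The underlying data were Cy3 fluorescence images of library hairpins, with annealed Cy3 and quencher oligos, on a sequenced MiSeq flow cell in 50 mM Na-HEPES pH 8.0, 25 mM NaCl, taken in 2.5 °C steps up to 60 °C, normalised to pre-quench Cy3 and to control constructs.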

Data set [2] is described as follows: melting temperature; fluorescence melt of hairpins on a sequencing array, two-state fit, raised by 9.35 °C to match UV melts. The conditions noted are these: sodium 0.088 M. The procedure, abridged:
as §1

Turning to GATCGGCACCCGATC ((((((...)))))), the folding enthalpy in data set [1] is -35.9 kcal/mol. Further, the Tm in data set [2] stood at 55 °C.
On the same counts, the results for GATCGGCAGACCGATC ((((((....)))))) are -38 kcal/mol and 57.5 °C.
On the same counts, the results for GATCGGCAGCCGATC ((((((...)))))) are -50.7 kcal/mol and 55.2 °C.
On the same counts, the results for GATCGGCAGTCCGATC ((((((....)))))) are -37.7 kcal/mol and 56.7 °C.
For GATCGGCCCCCCGATC ((((((....)))))), the folding enthalpy in data set [1] is -37.1 kcal/mol. In addition, in data set [2], the Tm came out at 56.1 °C.
Regarding GATCGGCCCCCGATC ((((((...)))))), the folding enthalpy in data set [1] was -44.9 kcal/mol. Moreover, the Tm in data set [2] stood at 56 °C.
On the same counts, the results for GATCGGCGAAAGCCATC (((.(((....)))))) are -11 kcal/mol and 35.7 °C.
For GATCGGCGCCCCGATC ((((((....)))))) the same measures were -39.7 kcal/mol and 56.8 °C.
In the case of GATCGGCTACCCGATC ((((((....)))))), the folding enthalpy in data set [1] is -41 kcal/mol. Further, in data set [2], the Tm is 54.9 °C.
On the same counts, the results for GATCGGCTTACCGATC ((((((....)))))) are -35.4 kcal/mol and 57.7 °C.
On the same counts, the results for GATCGGCTTTCCGATC ((((((....)))))) are -37 kcal/mol and 58.6 °C.
Turning to GATCGGGACCCGATC ((((((...)))))), in data set [1], the folding enthalpy is -41.2 kcal/mol. The Tm in data set [2] amounted to 56.9 °C.
For GATCGGGATCCGATC ((((((...)))))) the same measures were -39.3 kcal/mol and 55.6 °C.
With GATCGGGATGCCGATC ((((((....)))))), the folding enthalpy in data set [1] was -42.1 kcal/mol. Also, in data set [2], the Tm worked out at 57.4 °C.
For GATCGGGCGACCGATC ((((((....)))))) the same measures were -44.9 kcal/mol and 63.1 °C.
As for GATCGGGCGGCCGATC ((((((....)))))), in data set [1], the folding enthalpy was -57.9 kcal/mol. In addition, the Tm in data set [2] was 61.8 °C.
For GATCGGGCTGCCGATC ((((((....)))))) the same measures were -46.5 kcal/mol and 57.1 °C.
For GATCGGGGAAACCCGACC (.(((((....))))).) the same measures were -13.6 kcal/mol and 43.5 °C.
For GATCGGGGAAACCCGATC (((((((....))))))) the same measures were -42.5 kcal/mol and 69 °C.
For GATCGGGGAAACCTGGTC ((.(.((....)).).)), the folding enthalpy in data set [1] is -22.6 kcal/mol. For the same sequence, the Tm in data set [2] was found to be 36.3 °C.
For GATCGGGGGACCGATC ((((((....)))))) the same measures were -36.2 kcal/mol and 61.9 °C.
For GATCGGGGGGCCGATC ((((((....)))))) the same measures were -53.6 kcal/mol and 57.3 °C.
On the same counts, the results for GATCGGGGGTCCGATC ((((((....)))))) are -34.3 kcal/mol and 57 °C.
Consider GATCGGGGTTCCGATC ((((((....)))))), for which the folding enthalpy in data set [1] is -36.9 kcal/mol. The Tm in data set [2] was 59 °C.
On the same counts, the results for GATCGGGTCTCCGATC ((((((....)))))) are -41.2 kcal/mol and 59.1 °C.
For GATCGGTAAGCCGATC ((((((....)))))) the same measures were -49.4 kcal/mol and 58.9 °C.
On the same counts, the results for GATCGGTACGCCGATC ((((((....)))))) are -38.6 kcal/mol and 63.6 °C.
As to GATCGGTATACCGATC ((((((....)))))), the folding enthalpy in data set [1] was -36.7 kcal/mol. Also, the Tm in data set [2] turned out to be 64.3 °C.
For GATCGGTATCCCGATC ((((((....)))))) the same measures were -34.5 kcal/mol and 57.3 °C.
For GATCGGTCAACCGATC ((((((....)))))) the same measures were -39.2 kcal/mol and 57.5 °C.
Consider GATCGGTCCACCGATC ((((((....)))))), for which, in data set [1], the folding enthalpy is -50 kcal/mol. The Tm in data set [2] turned out to be 60.9 °C.
For GATCGGTCTACCGATC ((((((....)))))) the same measures were -39.3 kcal/mol and 62.3 °C.
On the same counts, the results for GATCGGTGAGCCGATC ((((((....)))))) are -48.6 kcal/mol and 60.8 °C.
On the same counts, the results for GATCGGTTCTCCGATC ((((((....)))))) are -44.3 kcal/mol and 60.6 °C.
For the sequence GATCGGTTGACCGATC ((((((....)))))), the folding enthalpy in data set [1] was -33.9 kcal/mol. Also, the Tm in data set [2] was 60.3 °C.
On the same counts, the results for GATCGGTTGCCCGATC ((((((....)))))) are -32.5 kcal/mol and 57.2 °C.
As for GATCGGTTTACCGATC ((((((....)))))), the folding enthalpy in data set [1] is -37.4 kcal/mol. In data set [2], the Tm was 68.6 °C.
With GATCGTAAGGACGATC ((((((....)))))), the folding enthalpy in data set [1] was -31.8 kcal/mol. Besides, in data set [2], the Tm was 53.4 °C.

Values taken from the array DNA melting data of Ke et al. (doi:10.1101/2024.01.08.574731).
